From ChEMBL document CHEMBL1129074, “Inhibitors of human immunodeficiency virus type 1 derived from gp41 transmembrane protein: structure--activity studies” (J Med Chem, 1996)
Square brackets hold non-standard residues; d marks the D form. Peptide text beside a SMILES is read from it. Ahx = NCCCCCC(=O)O

Tests used:
[1] = tested on: MT4; experiment: (§1) Inhibitory potency of gp41 fragment against HIV-1 induced cytopathic effect in MT-4 cell assay at 20 uM; type: functional; conditions: Homo sapiens
Method in brief: (§2)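 MT4 cells (exponential growth) at 5×10^5 cells/mL infected with HIV-1 IIIB (100× TCID50) for 1 h at 37 °C, diluted 6-fold, added to serially diluted peptide in RPMI 1640/FCS medium; mock-infected controls. After 5 days at 37 °C, 5% CO2, cells lysed with Nonidet-40 and DNA content read by propidium iodide. Inhibition = restoration of infected-cell growth relative to uninfected controls; cytotoxicity measured in parallel.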

[2] = tested on: MT4; experiment: Inhibitory potency of gp41 fragment against HIV-1 induced cytopathic effect in MT-4 cell assay at 200 uM; type: functional; conditions: Homo sapiens
[3] = tested on: MT4; experiment: Inhibitory potency of gp41 fragment against HIV-1 induced cytopathic effect in MT-4 cell assay at 100 uM; type: functional; conditions: Homo sapiens
[4] = tested on: MT4; experiment: Inhibitory potency of gp41 fragment against HIV-1 induced cytopathic effect in MT-4 cell assay at 5 uM; type: functional; conditions: Homo sapiens
[5] = tested on: MT4; experiment: Inhibitory potency of gp41 fragment against HIV-1 induced cytopathic effect in MT-4 cell assay at 6.4 uM; type: functional; conditions: Homo sapiens
[6] = tested on: MT4; experiment: as §1; type: functional, Homo sapiens; conditions: Homo sapiens, MT4; method in brief: as §2
[7] = tested on: MT4; experiment: Inhibitory potency of gp41 fragment against HIV-1 induced cytopathic effect in MT-4 cell assay at 8 uM; type: functional; conditions: Homo sapiens
[8] = tested on: MT4; experiment: Inhibitory potency of gp41 fragment against HIV-1 induced cytopathic effect in MT-4 cell assay at 40 uM; type: functional; conditions: Homo sapiens

`CC[C@H](C)[C@H](NC(=O)CNC(=O)[C@H](Cc1c[nH]c2ccccc12)NC(=O)[C@@H](NC(=O)[C@@H](NC(=O)[C@H](CC(C)C)NC(=O)[C@H](CCC(N)=O)NC(=O)[C@H](CC(C)C)NC(=O)[C@H](CC(C)C)NC(=O)CNC(=O)CNC(=O)[C@H](CS)NC(C)=O)[C@@H](C)O)C(C)C)C(=O)N[C@@H](CCCCN)C(=O)N[C@@H](CCC(N)=O)C(=O)N[C@@H](CC(C)C)C(=O)N[C@@H](CCC(N)=O)C(=O)N[C@@H](C)C(=O)N[C@@H](CCCN=C(N)N)C(=O)N[C@H](C(=O)N[C@@H](CC(C)C)C(=O)O)[C@@H](C)CC` (Ac-CGGLLQLTVWGIKQLQARIL-OH) was tested, and the inhibition at 20 µM [1] was 30%.
`CC[C@H](C)[C@H](NC(=O)CNC(=O)[C@H](Cc1c[nH]c2ccccc12)NC(=O)[C@@H](NC(=O)[C@@H](NC(=O)[C@H](CC(C)C)NC(=O)[C@H](CCC(N)=O)NC(=O)[C@H](CC(C)C)NC(=O)[C@H](CC(C)C)NC(=O)[C@H](Cc1c[nH]cn1)NC(=O)[C@H](CCC(N)=O)NC(=O)[C@H](CCC(N)=O)NC(=O)[C@H](C)NC(=O)[C@H](CCC(=O)O)NC(=O)[C@@H](NC(=O)[C@H](C)NC(=O)[C@H](CCCN=C(N)N)NC(=O)[C@H](CC(C)C)NC(=O)[C@H](CC(C)C)NC(=O)[C@H](CC(N)=O)NC(=O)[C@H](CC(N)=O)NC(C)=O)[C@@H](C)CC)[C@@H](C)O)C(C)C)C(=O)N[C@@H](C)C(=O)N[C@@H](C)C(=O)N[C@@H](CC(C)C)C(=O)N[C@@H](CCC(N)=O)C(=O)N[C@@H](C)C(=O)N[C@@H](CCCN=C(N)N)C(=O)N[C@H](C(=O)N[C@@H](C)C(=O)N[C@@H](C)C(=O)N[C@H](C(=O)N[C@@H](CCC(=O)O)C(=O)N[C@@H](C)C(=O)N[C@@H](Cc1ccc(O)cc1)C(=O)N[C@@H](CC(C)C)C(=O)N[C@@H](C)C(=O)N[C@@H](C)C(=O)N[C@@H](CCC(N)=O)C(=O)O)C(C)C)[C@@H](C)CC` (Ac-NNLLRAIEAQQHLLQLTVWGIAALQARIAAVEAYLAAQ-OH) showed an inhibition at 20 µM [1] of 22%.
Compound `CC[C@H](C)[C@H](NC(=O)CCCCCNC(=O)CCCCCNC(=O)CCCCCNC(=O)[C@H](CC(C)C)NC(=O)[C@H](CCC(N)=O)NC(=O)[C@H](CC(C)C)NC(=O)[C@H](CC(C)C)NC(=O)[C@H](Cc1c[nH]cn1)NC(=O)[C@H](CCC(N)=O)NC(C)=O)C(=O)N[C@@H](CCCCN)C(=O)N[C@@H](CCC(N)=O)C(=O)N[C@@H](CC(C)C)C(=O)N[C@@H](CCC(N)=O)C(=O)N[C@@H](C)C(=O)N[C@@H](CCCN=C(N)N)C(=O)N[C@H](C(=O)N[C@@H](CC(C)C)C(=O)N[C@@H](C)C(=O)N[C@H](C(=O)N[C@@H](CCC(=O)O)C(=O)O)C(C)C)[C@@H](C)CC` (Ac-QHLLQL[Ahx][Ahx][Ahx]IKQLQARILAVE-OH) has an inhibition at 200 µM [2] of 0%.
With `CC[C@H](C)[C@H](NC(=O)[C@H](CCCN=C(N)N)NC(=O)[C@H](C)NC(=O)[C@H](CCC(N)=O)NC(=O)[C@H](CC(C)C)NC(=O)[C@H](CCC(N)=O)NC(=O)[C@H](CCCCN)NC(=O)[C@@H](NC(=O)CNC(=O)[C@H](Cc1c[nH]c2ccccc12)NC(=O)[C@@H](NC(=O)[C@@H](NC(=O)[C@H](CC(C)C)NC(=O)[C@H](CCC(N)=O)NC(C)=O)[C@@H](C)O)C(C)C)[C@@H](C)CC)C(=O)O` (Ac-QLTVWGIKQLQARI-OH) the inhibition at 100 µM [3] was 0%.
`CC[C@H](C)[C@H](N)C(=O)N[C@@H](CCCCN)C(=O)N[C@@H](CCC(N)=O)C(=O)N[C@@H](CC(C)C)C(=O)N[C@@H](CCC(N)=O)C(=O)N[C@@H](C)C(=O)N[C@@H](CCCN=C(N)N)C(=O)N[C@H](C(=O)N[C@@H](CC(C)C)C(=O)N[C@@H](C)C(=O)N[C@H](C(=O)N[C@@H](CCC(=O)O)C(=O)N[C@@H](CCCN=C(N)N)C(=O)N[C@@H](Cc1ccc(O)cc1)C(=O)N[C@@H](CC(C)C)C(=O)N[C@@H](CCCCN)C(=O)N[C@@H](CC(=O)O)C(=O)N[C@@H](CCC(N)=O)C(=O)O)C(C)C)[C@@H](C)CC` (H-IKQLQARILAVERYLKDQ-OH) was tested, and the inhibition at 200 µM [2] was 0%.
In the case of `CC[C@H](C)[C@H](NC(=O)[C@H](CCCN=C(N)N)NC(=O)[C@H](C)NC(=O)[C@H](CCC(N)=O)NC(=O)[C@H](CC(C)C)NC(=O)[C@H](CCC(N)=O)NC(=O)[C@H](CCCCN)NC(=O)[C@@H](NC(=O)CNC(=O)[C@H](Cc1c[nH]c2ccccc12)NC(=O)[C@@H](NC(=O)[C@@H](NC(=O)[C@H](CC(C)C)NC(=O)[C@H](CCC(N)=O)NC(=O)[C@@H](N)CC(C)C)[C@@H](C)O)C(C)C)[C@@H](C)CC)C(=O)O` (H-LQLTVWGIKQLQARI-OH), the inhibition at 100 µM [3] is reported as 21%.
`CC[C@H](C)[C@H](NC(=O)CNC(=O)[C@H](Cc1c[nH]c2ccccc12)NC(=O)[C@@H](NC(=O)[C@@H](NC(=O)[C@H](CC(C)C)NC(=O)[C@H](CCC(N)=O)NC(=O)[C@H](CC(C)C)NC(=O)[C@H](CC(C)C)NC(=O)[C@H](Cc1c[nH]cn1)NC(=O)[C@H](CCC(N)=O)NC(=O)[C@H](CCC(N)=O)NC(=O)[C@H](C)NC(=O)[C@H](CCC(=O)O)NC(=O)[C@@H](NC(=O)[C@H](C)NC(=O)[C@H](CCCN=C(N)N)NC(=O)[C@H](CC(C)C)NC(=O)[C@H](CC(C)C)NC(=O)[C@H](CC(N)=O)NC(=O)[C@@H](N)CC(N)=O)[C@@H](C)CC)[C@@H](C)O)C(C)C)C(=O)N[C@@H](CCCCN)C(=O)N[C@@H](CCC(N)=O)C(=O)N[C@@H](CC(C)C)C(=O)N[C@@H](CCC(N)=O)C(=O)N[C@@H](C)C(=O)N[C@@H](CCCN=C(N)N)C(=O)N[C@H](C(=O)N[C@@H](CC(C)C)C(=O)N[C@@H](C)C(=O)N[C@H](C(=O)N[C@@H](CCC(=O)O)C(=O)O)C(C)C)[C@@H](C)CC` (H-NNLLRAIEAQQHLLQLTVWGIKQLQARILAVE-OH) showed an inhibition at 5 µM [4] of 37%.
With `CC[C@H](C)[C@H](NC(=O)[C@H](CCCN=C(N)N)NC(=O)[C@H](C)NC(=O)[C@H](CCC(N)=O)NC(=O)[C@H](CC(C)C)NC(=O)[C@H](CCC(N)=O)NC(=O)[C@H](CCCCN)NC(=O)[C@@H](NC(=O)CNC(=O)[C@H](Cc1c[nH]c2ccccc12)NC(=O)[C@@H](NC(=O)[C@@H](NC(=O)[C@H](CC(C)C)NC(=O)[C@@H](N)CCC(N)=O)[C@@H](C)O)C(C)C)[C@@H](C)CC)C(=O)O` (H-QLTVWGIKQLQARI-OH) the inhibition at 100 µM [3] was 0%.
With `CCCCCCCCCCCCC(N)C(=O)N[C@@H](CC(C)C)C(=O)N[C@@H](CCC(N)=O)C(=O)N[C@@H](CC(C)C)C(=O)N[C@H](C(=O)N[C@H](C(=O)N[C@@H](Cc1c[nH]c2ccccc12)C(=O)NCC(=O)N[C@H](C(=O)N[C@@H](CCCCN)C(=O)N[C@@H](CCC(N)=O)C(=O)N[C@@H](CC(C)C)C(=O)N[C@@H](CCC(N)=O)C(=O)N[C@@H](C)C(=O)N[C@@H](CCCN=C(N)N)C(=O)N[C@H](C(=O)O)[C@@H](C)CC)[C@@H](C)CC)C(C)C)[C@@H](C)O` (some centres undefined) (HELM PEPTIDE1{[CCCCCCCCCCCCC(N)C(=O)[*:2]].L.Q.L.T.V.W.G.I.K.Q.L.Q.A.R.I}$$$$V2.0) the inhibition at 6.4 µM [5] was 37%.
With `CCCCCCCCCCCCC(N)C(=O)N[C@@H](CCC(N)=O)C(=O)N[C@@H](Cc1c[nH]cn1)C(=O)N[C@@H](CC(C)C)C(=O)N[C@@H](CC(C)C)C(=O)N[C@@H](CCC(N)=O)C(=O)N[C@@H](CC(C)C)C(=O)N[C@H](C(=O)N[C@H](C(=O)N[C@@H](Cc1c[nH]c2ccccc12)C(=O)NCC(=O)N[C@H](C(=O)N[C@@H](CCCCN)C(=O)N[C@@H](CCC(N)=O)C(=O)N[C@@H](CC(C)C)C(=O)N[C@@H](CCC(N)=O)C(=O)N[C@@H](C)C(=O)N[C@@H](CCCN=C(N)N)C(=O)N[C@H](C(=O)N[C@@H](CC(C)C)C(=O)N[C@@H](C)C(=O)N[C@H](C(=O)N[C@@H](CCC(=O)O)C(=O)N[C@@H](CCCN=C(N)N)C(=O)N[C@@H](Cc1ccc(O)cc1)C(=O)N[C@@H](CC(C)C)C(=O)N[C@@H](CCCCN)C(=O)N[C@@H](CC(=O)O)C(=O)N[C@@H](CCC(N)=O)C(=O)O)C(C)C)[C@@H](C)CC)[C@@H](C)CC)C(C)C)[C@@H](C)O` (some centres undefined) (HELM PEPTIDE1{[CCCCCCCCCCCCC(N)C(=O)[*:2]].Q.H.L.L.Q.L.T.V.W.G.I.K.Q.L.Q.A.R.I.L.A.V.E.R.Y.L.K.D.Q}$$$$V2.0) the inhibition at 20 µM [6] was 0%, the inhibition at 5 µM [4] was 10% and the inhibition at 8 µM [7] was 15%.
`CC[C@H](C)[C@H](NC(=O)[C@H](CCCN=C(N)N)NC(=O)[C@H](C)NC(=O)[C@H](CCC(N)=O)NC(=O)[C@H](CC(C)C)NC(=O)[C@H](CCC(N)=O)NC(=O)[C@H](CCCCN)NC(=O)[C@@H](NC(=O)CNC(=O)[C@H](Cc1c[nH]c2ccccc12)NC(=O)[C@@H](NC(=O)[C@@H](NC(=O)[C@H](CC(C)C)NC(=O)[C@H](CCC(N)=O)NC(=O)[C@H](CC(C)C)NC(=O)CCCCCN)[C@@H](C)O)C(C)C)[C@@H](C)CC)C(=O)O` (HELM PEPTIDE1{[NCCCCCC(=O)[*:2]].L.Q.L.T.V.W.G.I.K.Q.L.Q.A.R.I}$$$$V2.0) gave an inhibition at 40 µM [8] of 33%.
`CC[C@H](C)[C@H](NC(=O)[C@H](CCCN=C(N)N)NC(=O)[C@H](C)NC(=O)[C@H](CCC(N)=O)NC(=O)[C@H](CC(C)C)NC(=O)[C@H](CCC(N)=O)NC(=O)[C@H](CCCCN)NC(=O)[C@@H](NC(=O)CNC(=O)[C@H](Cc1c[nH]c2ccccc12)NC(=O)[C@@H](NC(=O)[C@@H](NC(=O)[C@H](CC(C)C)NC(=O)[C@H](CCC(N)=O)NC(=O)CCCCCN)[C@@H](C)O)C(C)C)[C@@H](C)CC)C(=O)O` (HELM PEPTIDE1{[NCCCCCC(=O)[*:2]].Q.L.T.V.W.G.I.K.Q.L.Q.A.R.I}$$$$V2.0) was tested, and the inhibition at 40 µM [8] was 11%.
